Source: PubChem BioAssay (several laboratories)
NR3A LBD binder: NR3A (human) ligand-binding domain modulation | NR3A LBD differential scanning fluorimetry, Tm shift; 0% = protein alone, 100% = glycine-bound protein | Tm shift relative to glycine control, % at 25 µM | actives 2.5% (n = 340,000);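 active = melting temperature shift of at least 10% of the positive control shift, at one fixed dose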
UPR XBP1 act: activators of adaptive arm of unfolded protein response (XBP1) | AID 463104 | CHO-XBP1 luciferase reporter, IRE1-XBP1 UPR activation, luminescence; percent of tunicamycin response, DMSO as zero | activation, % at 20 µM | actives 0.33% (n = 330,000);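 active = versus positive control, 20 µM dose yields 30% or more activation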;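 also: 100% = tunicamycin at 10 µg/mL and 0% = DMSO only wells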
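incubation = overnight seeding at 37 °C, 6 h compound treatment at 37 °C | assay system = CHO-XBP1 cells stably carrying IRE1-XBP1-driven luciferase reporter | input = 1000 cells per well | detection = luciferase luminescence | dosing = single point, 20 µM final compound, 1% DMSO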
aDG glyco up: increases alpha dystroglycan glycosylation; Pro5-aDG cells, alpha-DG glycosylation AlphaScreen (IIH6); 0% Pro5, 100% B10-LARGE cell signal; activation, % at 10 µM; actives 0.22% (n = 360,000); AID 624168;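 active = activation of at least 8% versus controls, or a plate z-score of at least 8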;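 also: Pro5 are CHO cells carrying HIG-tagged alpha-DG that lacks glycosylation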
CHOP UPR activ: apoptotic UPR (CHOP) activation. CHO-CHOP luciferase reporter, luminescence; percent of tunicamycin response over DMSO baseline. activation, % at 10 µM. actives 0.34% (n = 330,000). AID 449763;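 active = at 10 µM dose, activation of 40% or more, normalized to positive control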;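 also: 100% = tunicamycin at 10 µg/mL and 0% = DMSO alone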
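Evaluation: % reporter activation, DMSO baseline versus tunicamycin full activation; System: CHO-CHOP luciferase reporter cell line; Input: 500 cells/well; Incubation: 6 h compound treatment, 37 °C; Measured by: Steady-Glo luciferase luminescence; Dosing: one dose, 10 µM in 0.5% DMSO; Buffer or medium: F12 medium, 10% FBS; Benchmarks: positive tunicamycin 10 µg/mL, negative DMSO alone.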
CHOP inh: blocks CHOP induction under ER stress | CHO-K1 CHOP-promoter luciferase, tunicamycin-induced, 15-18 h | inhibition, % at 10 µM | actives 3.8% (n = 220,000) | AID 2732;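 active = compounds that reduced the stress-induced luciferase reporter signal by more than about 70% of percent inhibition, limit read from the data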;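 also: 0% = tunicamycin plus vehicle and 100% = wells without tunicamycin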
MPTP block: permeability transition pore inhibition | actives 1.4% (n = 360,000) | inhibition, % at 10 µM | isolated mouse mitochondria, Ca2+ swelling absorbance, 30 min | AID 602449;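 active = inhibition of 50% or more, scaled per plate between neutral and stimulator controls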;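 also: 0% = DMSO wells given calcium and 100% = 1 mM EGTA wells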
Starred values were filed as active, the others as inactive; nt = not tested or not shown. A selection: hits, their analogues and other compounds. The true share with any hit is near 5.6%.

SMILES	NR3A LBD binder	UPR XBP1 act	aDG glyco up	CHOP UPR activ	CHOP inh	MPTP block
Cc1cc(C)cc(NC(=S)NCc2ccc3[nH]c4c(c3c2)CCCC4)c1	17.1*	-1.6	0.0	-1.5	55.4	1.6
Cc1csc(NC(=O)CCCSc2nc3ccccc3s2)n1	-11.2	-0.2	-0.1	-0.5	31.1	0.6
COc1ccc(-c2noc(CCCc3ccccc3)n2)cc1OC	1.9	3.5	-0.1	3.1	72.2*	0.3
Cc1ccc(S(=O)(=O)N2CCOC2CNC(=O)C(=O)NCC(C)C)cc1 (stereo not given)	0.3	-3.4	-0.2	-1.0	nt	0.2
Cc1ccc(OCCC(=O)Nc2ccc(C)c(F)c2)cc1	-5.0	-4.7	-0.1	3.6	37.1	2.9
O=C(N/N=C/c1c[nH]c2ccc(Br)cc12)c1ccn(Cc2ccc(Cl)cc2)n1	18.2*	-2.7	0.4	-1.3	27.1	-1.8
CCOc1ccc(NC(=O)C(CC(=O)O)Cc2ccc(C)cc2)cc1 (stereo not given)	0.7	-1.9	-0.1	1.3	nt	0.6
CCCCCc1ccc(OCCCC[n+]2cccc(C)c2)c(CCCCC)c1	-9.4	6.1	0.3	-2.4	88.9*	10.0
CC(C)C[C@@H](CN1CCC[C@H]1CN1C(=O)C(=O)NC[C@@H]1Cc1ccc(O)cc1)N1C[C@H](Cc2ccc(O)cc2)N(CC2CCCCCC2)C(=O)C1=O	nt	nt	-0.2	nt	nt	-3.2
C[C@H]1COc2cccc(N3CCSCC3)c2S(=O)(=O)N1	nt	nt	0.0	nt	nt	0.6
CN(Cc1c(C(=O)N/N=C/c2cccc(Cl)c2)nnn1-c1nonc1N)c1ccccc1	21.0*	-2.4	-0.1	0.7	nt	-0.4
COc1ccc(/C=C(\C#N)C(=O)OCC(=O)Nc2ccc(C(C)(C)C)cc2)cc1	-4.3	-0.6	-0.1	2.8	27.0	0.8
Cc1ccc(C(=O)OCC(=O)Nc2nc(-c3ccccc3)cs2)cc1NC(=O)c1ccco1	2.6	9.1	-0.4	3.1	38.9	-0.8
COc1ccc(C(=O)NCC(C)(C)N2CCOCC2)cc1S(=O)(=O)N1CCCC1	-2.2	-2.1	0.0	-0.9	nt	0.6
Cc1ccc(NC(=S)Nc2cc(-c3ccccc3)[nH]n2)cc1Cl	23.8*	-0.2	1.2	1.6	83.9*	26.4
COc1ccc(C(=O)NC2CCCCC2)cc1OC1CCN(C(C)C)CC1	12.6*	-1.4	0.2	-0.6	nt	-1.3
c1ccc2c(c1)[nH]c1c(N3CCC4(CC3)OCCO4)ncnc12	-0.6	3.3	1.2	6.4	33.1	46.0
CC(=O)Nc1ccc(S(=O)(=O)Nc2cc([N+](=O)[O-])ccc2C)cc1	-0.1	-1.9	-0.4	-1.4	3.1	-2.0
COc1ccc(Cl)cc1C(=O)NC(=S)Nc1cc(-c2nc3ccccc3[nH]2)ccc1C	18.2*	3.7	0.3	5.4	26.6	3.2
COc1ccccc1CNC(=O)CCS(=O)(=O)c1ccc2c(c1)CCN2C(C)=O	-2.4	-0.3	5.3*	0.1	nt	-2.9
S=C(NNc1nc(Nc2ccccc2)nc(N2CCCCC2)n1)NC1CCCCC1	-1.0	-2.0	1.5	0.4	83.4*	1.2
Nc1nc2ncc(C(=O)c3cc(Cl)cc(Cl)c3O)cc2s1	0.2	0.8	-0.1	-0.2	8.5	-0.7
COc1ccc(/C=N/NC(=O)c2ccc3ccccc3c2)cc1OS(=O)(=O)c1ccc(NC(C)=O)cc1	28.0*	2.8	0.1	-1.5	-13.9	0.8
Cc1ccc(NC(=O)COC(=O)c2ccc(CN3CCCC3=O)cc2)c(Cl)c1	-2.2	0.9	0.2	0.0	nt	-0.9
COc1cccc(/C=N/Nc2nccnc2Cl)c1O	-1.4	-8.9	2.3	-7.4	74.4*	0.7
COc1ccccc1CNC(=O)C1CCC(=O)N(CCCN2CCCC2=O)C1 (stereo not given)	2.8	-2.2	-0.1	-0.2	nt	-0.3
